From ChEMBL document CHEMBL4406804, “Discovery of a Potent Steroidal Glucocorticoid Receptor Antagonist with Enhanced Selectivity against the Progesterone and Androgen Receptors (OP-3633)” (J Med Chem, 2019) come the findings set out here.

As a reminder, the inhibition is the relative decrease from the control value, in per cent. As usually defined, the IC50 is the point on the concentration scale where inhibition reaches its midpoint. The half-life is how long it takes for the measured level to halve. Usually EC50 stands for the concentration that produces a half-maximal response. By bioavailability is commonly meant the share of a dose that reaches the circulation, judged against a reference dose that is usually intravenous.

One series deals with T1, CYP2C8 (Homo sapiens, UniProt P10632).
T1 sequence (P10632 whole entry): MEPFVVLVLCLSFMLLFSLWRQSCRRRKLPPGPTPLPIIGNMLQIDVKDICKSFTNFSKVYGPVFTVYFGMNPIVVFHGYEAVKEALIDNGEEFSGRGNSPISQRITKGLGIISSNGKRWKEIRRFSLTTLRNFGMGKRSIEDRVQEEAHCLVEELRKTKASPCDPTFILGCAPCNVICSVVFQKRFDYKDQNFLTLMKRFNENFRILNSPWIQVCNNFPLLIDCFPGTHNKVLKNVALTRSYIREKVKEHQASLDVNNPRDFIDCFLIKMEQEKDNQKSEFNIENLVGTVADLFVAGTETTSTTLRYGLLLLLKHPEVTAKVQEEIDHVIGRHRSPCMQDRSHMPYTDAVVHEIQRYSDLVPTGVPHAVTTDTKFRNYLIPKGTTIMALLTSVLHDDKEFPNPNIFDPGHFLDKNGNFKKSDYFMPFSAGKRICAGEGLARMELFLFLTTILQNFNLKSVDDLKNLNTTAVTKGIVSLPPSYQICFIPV
Put plainly: Inhibition of CYP2C8 (unknown origin) at 10 uM using paclitaxel as substrate relative to control. Type of series: ADME. The conditions noted are these: probe paclitaxel.

In a further series the target is Cytochrome P450 3A4 (Homo sapiens, UniProt P08684). Put plainly: Inhibition of CYP3A4 (unknown origin) using midazolam as substrate. Format: ADME.
Series [1] in a line: Volume of distribution at steady state in rat at 0.5 mg/kg, iv. Format: ADME, organism-based. The conditions noted are these: in vivo, read-out: Vdss. In outline: (§1)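 Rat PK study. The iv dose of 0.5 mg/kg was given in 10% DMSO, 70% PEG 400 and 20% water. The oral dose of 5 mg/kg was given in 5% DMSO / 95% of 0.2% Tween 80 in 0.25% CMC, adjusted to pH 4 for one compound. Read-outs were CL, Vss, iv t1/2, F, Cmax and AUC.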

Series [2] is described as follows: Volume of distribution at steady state in mini-pig at 0.5 mg/kg, iv. To be noted: in vivo, read-out: Vdss. Type of series: ADME, organism-based, Sus scrofa domesticus.
Series [3] can be described thus: Half-life in rat at 0.5 mg/kg, iv. Type of series: ADME, organism-based. The conditions noted are these: in vivo. In a few lines:
as §1

Series [4] addresses T2, Glucocorticoid receptor (Homo sapiens) (UniProt P04150).
T2 sequence (whole entry): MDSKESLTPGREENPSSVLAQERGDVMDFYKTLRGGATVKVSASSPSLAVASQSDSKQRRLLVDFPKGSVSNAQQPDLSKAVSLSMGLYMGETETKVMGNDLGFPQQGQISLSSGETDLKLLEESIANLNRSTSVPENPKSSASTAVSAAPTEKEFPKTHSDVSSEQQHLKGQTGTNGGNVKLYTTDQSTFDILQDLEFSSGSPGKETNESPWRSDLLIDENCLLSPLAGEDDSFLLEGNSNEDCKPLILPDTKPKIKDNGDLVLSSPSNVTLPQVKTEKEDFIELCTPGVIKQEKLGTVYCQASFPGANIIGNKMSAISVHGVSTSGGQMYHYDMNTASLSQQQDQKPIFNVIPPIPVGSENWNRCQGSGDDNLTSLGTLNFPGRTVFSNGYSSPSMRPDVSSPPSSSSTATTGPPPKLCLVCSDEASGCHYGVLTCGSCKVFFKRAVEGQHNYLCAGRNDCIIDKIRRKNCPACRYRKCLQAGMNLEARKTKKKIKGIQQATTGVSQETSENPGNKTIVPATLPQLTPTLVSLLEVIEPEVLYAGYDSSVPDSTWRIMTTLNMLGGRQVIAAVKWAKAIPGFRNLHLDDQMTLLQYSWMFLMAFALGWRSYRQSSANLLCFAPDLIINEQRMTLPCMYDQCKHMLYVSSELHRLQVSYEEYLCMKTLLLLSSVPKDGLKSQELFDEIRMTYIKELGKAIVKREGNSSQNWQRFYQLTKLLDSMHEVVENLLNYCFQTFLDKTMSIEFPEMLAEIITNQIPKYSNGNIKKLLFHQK
Put plainly: Antagonist activity at human glucocorticoid receptor expressed in CHO-K1 cells harboring firefly luciferase gene assessed as inhibition of glucocorticoid receptor activity at 0.01 to 10000 nM after 20 hrs by One-Glo luciferase reporter gene assay relative to mifepristone. Type of series: cell-based. Set-up: scale not given: the % may be the effect or the level left. In outline:
(§2)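 Cell-based luciferase reporter assays for GR, AR and PR, run in agonist and antagonist modes. Potency and Emax are averages of at least two determinations, reported with SD.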
(In general: A reporter such as luciferase makes a cellular process visible.)

Series [5] deals with T3, Androgen receptor (Homo sapiens, UniProt P10275).
T3 sequence (P10275 whole entry): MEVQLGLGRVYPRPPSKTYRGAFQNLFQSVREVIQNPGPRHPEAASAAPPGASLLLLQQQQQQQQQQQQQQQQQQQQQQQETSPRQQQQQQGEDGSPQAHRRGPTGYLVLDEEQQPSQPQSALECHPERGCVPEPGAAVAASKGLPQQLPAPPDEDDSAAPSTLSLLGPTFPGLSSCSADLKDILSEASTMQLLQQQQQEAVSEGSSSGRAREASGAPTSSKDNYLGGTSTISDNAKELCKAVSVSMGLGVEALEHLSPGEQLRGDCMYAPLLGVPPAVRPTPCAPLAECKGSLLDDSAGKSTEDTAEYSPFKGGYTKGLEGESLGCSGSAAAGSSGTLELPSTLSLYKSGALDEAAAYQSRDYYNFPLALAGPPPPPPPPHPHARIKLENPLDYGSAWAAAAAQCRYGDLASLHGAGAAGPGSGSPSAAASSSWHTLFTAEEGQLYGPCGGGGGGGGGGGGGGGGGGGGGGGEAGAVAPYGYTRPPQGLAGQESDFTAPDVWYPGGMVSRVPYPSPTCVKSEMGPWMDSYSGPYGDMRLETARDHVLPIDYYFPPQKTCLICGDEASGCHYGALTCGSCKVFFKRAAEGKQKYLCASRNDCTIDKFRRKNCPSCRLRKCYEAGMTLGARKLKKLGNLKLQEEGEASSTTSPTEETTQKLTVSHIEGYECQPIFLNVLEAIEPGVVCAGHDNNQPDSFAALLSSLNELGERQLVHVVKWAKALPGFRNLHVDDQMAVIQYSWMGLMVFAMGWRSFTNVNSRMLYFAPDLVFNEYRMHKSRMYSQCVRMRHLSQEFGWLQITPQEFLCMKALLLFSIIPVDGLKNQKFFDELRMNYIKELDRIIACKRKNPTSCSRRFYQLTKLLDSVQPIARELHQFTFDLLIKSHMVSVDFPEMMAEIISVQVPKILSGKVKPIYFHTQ
The experiment in a line: Agonist activity at human androgen receptor in human LNCAP cells harboring firefly luciferase gene after 20 hrs by One-Glo luciferase reporter gene assay. Type of series: cell-based.

Series [6] is described as follows: Oral bioavailability in rat at 5 mg/kg. To be noted: in vivo. Format: ADME, organism-based. In outline:
as §1

A further series deals with Mus musculus. The experiment in a line: Unbound plasma concentration in hsd:athymic Nude-Foxn1nu mouse xenografted with human HCC1806 cells at 150 mg/kg, po administered as single dose via gavage and measured after 1 to 6 hrs […]. To be noted: in vivo. Format: ADME, organism-based. In outline: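 Mice bearing HCC1806 xenografts received a bolus oral dose of cortisol at 5 mg/kg to activate GR, plus a single oral gavage dose of the test agent at 150 mg/kg. An unbound plasma concentration-time profile was taken up to 6 h, with n = 3 mice per group.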
(In general: In xenograft studies the graft and the host belong to different species.)

In series [7] the target is T3, Androgen receptor. The experiment in a line: Antagonist activity at human androgen receptor in human LNCAP cells harboring firefly luciferase gene after 20 hrs by One-Glo luciferase reporter gene assay. Format: cell-based. In outline: as §2

Cytochrome P450 3A4, sequence (P08684 whole entry): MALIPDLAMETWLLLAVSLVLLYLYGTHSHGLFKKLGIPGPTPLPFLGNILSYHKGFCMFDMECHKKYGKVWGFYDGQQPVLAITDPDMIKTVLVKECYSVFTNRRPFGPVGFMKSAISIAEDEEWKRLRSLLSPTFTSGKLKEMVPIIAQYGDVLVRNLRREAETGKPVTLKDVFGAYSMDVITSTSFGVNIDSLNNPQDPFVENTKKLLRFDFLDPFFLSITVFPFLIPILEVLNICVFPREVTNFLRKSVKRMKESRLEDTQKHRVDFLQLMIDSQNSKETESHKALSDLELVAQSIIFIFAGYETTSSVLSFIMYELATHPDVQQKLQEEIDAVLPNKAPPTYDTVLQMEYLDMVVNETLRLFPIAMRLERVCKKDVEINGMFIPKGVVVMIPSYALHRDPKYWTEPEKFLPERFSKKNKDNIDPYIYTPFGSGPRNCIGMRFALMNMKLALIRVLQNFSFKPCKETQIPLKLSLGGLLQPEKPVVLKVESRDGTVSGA

At CYP2C8, `CC#C[C@]1(O)CC[C@H]2[C@@H]3CCC4=CC(=O)CC[C@]4(C)[C@H]3[C@@H](c3ccc(N(C)C)cc3)C[C@@]21C` yielded an inhibition at 10 µM of 58%. Further, the IC50 against Cytochrome P450 3A4 is above 10 µM; on Androgen receptor [7], 0.912 µM. In addition, the values for the Vd in series [1] and in series [2] were 4.7 L/kg and 1.45 L/kg, respectively. For the same compound, in series [3], the half-life was 1.8 h. In addition, the Activity in series [4] is 100%. The EC50 on Androgen receptor [5] was above 2.5 µM. The compound further showed a bioavailability in series [6] of 62%. Also, the “Cp(f)” value with Mus musculus was found to be 400 nM.
